Among all 340,000 compounds or so, about 3,000 (0.88%) were called active. This excerpt belongs to a sample that is enriched for actives. A number with no mark means an inactive call.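 Rule for the calls: active = inhibition above about 50% at 20 µM (limit read from the data); inactive = the rest.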

Among the data in PubChem BioAssay AID493091 (Sanford-Burnham Center for Chemical Genomics, 2011) are inhibition values, retold here.

Chain of Carboxy-terminal domain RNA polymerase II polypeptide A small phosphatase 1 (Homo sapiens) (Q9GZU7 76-261 limits assumed): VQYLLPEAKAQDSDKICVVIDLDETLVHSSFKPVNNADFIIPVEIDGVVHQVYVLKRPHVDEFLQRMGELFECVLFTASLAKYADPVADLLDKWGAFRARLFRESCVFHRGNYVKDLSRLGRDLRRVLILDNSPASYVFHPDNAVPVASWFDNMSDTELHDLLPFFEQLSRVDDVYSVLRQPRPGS

For this assay, the target named is Carboxy-terminal domain RNA polymerase II polypeptide A small phosphatase 1 (Homo sapiens) (UniProt Q9GZU7). Description: inhibition of human SCP1 dephosphorylation activity – biochemical, colorimetric, uHTS, primary screen (AID 493091).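 Note: plate controls were DMSO wells with enzyme for no effect and wells lacking enzyme for full effect.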 The conditions noted are these: Recombinant Scp1, phosphopeptide, malachite green phosphate absorbance; at 20 µM; stronger effect = higher value. An outline of the steps:
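Assay system: SCP-1 catalytic fragment, aa 76-261 | Buffer or medium: Tris acetate buffer pH 5.5 with MgCl2 and Tween-20 | Compound: One concentration, 20 µM, with 1.0% DMSO | Also added: Phospho 17-mer peptide substrate | Signal: Absorbance at 630 nm | Incubation: 45 min enzyme reaction at room temperature | Measure: % inhibition of SCP-1 phosphate liberation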
What is called inhibition is the relative decrease from the control value, in per cent. For `CCOC(=O)c1cnn(Cc2ccccc2Cl)c1N`, the inhibition is -4.87%.

As to `O/N=C1\CC2(Cc3nonc31)OCCO2`, the inhibition is -5.88%.

`CCN1/C(=C/c2ccc3ccc(C)cc3[n+]2CC)Sc2ccccc21`: the inhibition is 64.2% (active).

Take `CN(C)S(=O)(=O)c1cc(NC(=O)CN2C(=O)NC3(CCCc4ccccc43)C2=O)ccc1Cl` (stereo unspecified): the inhibition was -6.5%.

Consider `COc1ccc(C(=O)COC(=O)CNC(=O)c2cccs2)cc1Br`, for which the inhibition is -0.77%.

For `COc1ccc2oc(=O)cc(-c3cc4ccccc4o3)c2c1`, the inhibition is -1.71%.

Take `CCNC(=S)NCC`: the inhibition is -5.72%.

With `O=C(NC(=S)Nc1ccc(Cl)c(C(=O)O)c1)c1cncc(Br)c1`, the inhibition is 5.31%.

For the compound `CCn1cc(C(=O)N2CCN(C3CCCCC3)CC2)c2cc(OC)c(OC)cc2c1=O`, the inhibition is 0%.

On to `CCOC(=O)CNC(=O)c1nn(-c2cccc(OC)c2)c(=O)c2ccccc12`, for which the inhibition was 1.07%.

`CC1CCCCC1NC(=O)C1CCCN1S(=O)(=O)c1cccc2nsnc12` (stereo unspecified): the inhibition was -9.08%.

For `C[C@H](NC(=O)C1CC(=O)N(c2ccc3c(c2)OCO3)C1)C(=O)NCc1ccco1` (stereo partly specified), the inhibition was -2.53%.

For the compound `CCOc1ccccc1/C=c1\sc2nc(-c3ccco3)nn2c1=O`, the inhibition was 78% (active).

For `CCOc1ccc(NC(=O)c2ccc(NC(=O)COC(=O)c3ccc(NC(=O)CC#N)cc3)cc2)cc1`, the inhibition was 85.9% (active).

Regarding `CC(=O)Nc1ccc(N2C(=O)CCC2=O)cc1C`, the inhibition is 75.8% (active).

With `Cc1cc(C)cc(N(CC(=O)NCC2CCCO2)S(=O)(=O)c2c(C)noc2C)c1` (stereo unspecified), the inhibition was -3.08%.

Turning to `Cc1ccc(C(=O)OCC(=O)NCc2ccc3c(c2)OCO3)s1`, the inhibition is -4.92%.

As for `Cc1cc(S(=O)(=O)N2CCOCC2)ccc1OCC(=O)N1CCOCC1`, the inhibition is 2.62%.

Turning to `CC1=CC(C)(C)N(C(=O)CSc2nnc(-c3ccccc3)o2)c2ccc(C)cc21`, the inhibition was -2.74%.

For the compound `Cc1noc(C)c1NC(=O)Nc1ccc2c(c1)C(=O)N([C@H](C)CO)C[C@H](C)[C@@H](CN(C)C(=O)Nc1ccc(C(F)(F)F)cc1)O2`, the inhibition was 50.3% (active).

Regarding `Cc1cccc(Cn2cnc3c(N)c(C)c(C)cc32)c1`, the inhibition was -2.5%.

`NC(=O)C1=C[C@H](c2csc3ccccc23)C[C@H](OCc2ccc(CO)cc2)O1`: the inhibition is -0.48%.

For `C=C1c2c(Cl)ccc(O)c2C(O)=C2C(=O)[C@]3(O)C(O)=C(C(N)=O)C(=O)[C@@H](N(C)C)[C@@H]3[C@@H](O)C12` (stereo partly specified), the inhibition was 65.5% (active).

In the case of `Cn1nc(C(C)(C)C)c([N+](=O)[O-])c1C(N)=O`, the inhibition was -0.65%.

Take `COC(=O)c1ccc(SCc2ccccc2)nc1`: the inhibition was -6.97%.

As to `Cc1ncn2cc(-c3ccc(Cl)cc3Cl)[nH]c(=O)c12`, the inhibition is -6.56%.

Turning to `CCOC(=O)C(=Cc1ccccc1OC)C(=O)OCC`, the inhibition is -0.82%.

As for `COc1ccc2c(C)c(CCC(=O)NC3CC3)c(=O)oc2c1C`, the inhibition is -1.31%.

As to `CC(C)(CNC(=O)CNC(=O)C1CCCCC1)N1CCOCC1`, the inhibition was -8.57%.

Take `C=CCOc1ccc(/C=C/C(=O)OCC(=O)NC2CCCCCC2)cc1`: the inhibition is 22%.

Turning to `CN(c1ccccc1)S(=O)(=O)c1ccc(Cl)c(C(=O)OCC(N)=O)c1`, the inhibition was -10.7%.

For `Cc1nnc(SCC2=C(C(=O)O)N3C(=O)C(NC(=O)Cn4nc(C)c(Cl)c4C)C3SC2)s1` (stereo unspecified), the inhibition was 14.4%.

In the case of `Cc1cc(C(=O)OCC(=O)N2c3ccccc3NC(=O)C2(C)C)c(C)n1-c1ccccc1`, the inhibition is -10.3%.

In the case of `CC(=O)c1sc2nc(SCC(=O)N3CCCCC3)[nH]c(=O)c2c1C`, the inhibition was 7.94%.

Take `COc1cc(/C=C2/C(=O)NN(c3cccc(Cl)c3)C2=O)cc(Br)c1O`: the inhibition is 2.98%.

Turning to `COc1ccc(Cl)cc1NC(=O)CCS(=O)(=O)c1cc2c(cc1C)NC(=O)CO2`, the inhibition was -1.24%.

With `ON=C1/C(=N\O)CC2(C/C1=N/O)OCCO2`, the inhibition is 58% (active).

Regarding `Cc1ccc(COC(=O)CN2C(=O)NC3(CCCC3)C2=O)cc1`, the inhibition is -2.24%.

As to `Cc1cc(NC(=O)[C@H](C)NC(=O)c2ccco2)ccc1Br`, the inhibition was -11%.

For `CCCc1nc2c(c(=O)c3ccccc3n2C)c(=O)n1C1CCCCCC1`, the inhibition is 2.39%.

As to `Cc1ccn2c(=O)nc(SCC(=O)NCc3ccc4c(c3)OCO4)nc2c1`, the inhibition was 73.6% (active).

As for `Cc1ccc(S(=O)(=O)Nc2nc(C)cc(-n3nc(C)cc3C)n2)cc1`, the inhibition is 84.1% (active).

As for `COc1ccccc1CN(C)C(=O)C1(c2ccc(Cl)cc2)CC1`, the inhibition was -10.7%.

As for `S=C(NCCCc1ccccc1)Nc1ccc(Br)cc1`, the inhibition is -8.32%.

Regarding `O=C(c1ccccc1)c1ccc(C(=O)N2CCN(c3ccccc3)CC2)cc1`, the inhibition is 0.99%.

With `C[C@H](CO)N1C[C@H](C)[C@@H](CN(C)C(=O)NC2CCCCC2)Oc2ccc(NC(=O)c3ccncc3)cc2C1=O`, the inhibition was 57.7% (active).

As for `CCC(C)OC(=O)C(C)Oc1ccc(-c2ccccc2)cc1` (stereo unspecified), the inhibition is 0.19%.

Regarding `O=C(c1ccc2c(c1)OCO2)N1CCN(C(=O)c2ccco2)CC1`, the inhibition was -10.7%.

For `COc1ccccc1N(CC(=O)NC1CCCC1)C(=O)C1(C)CC(=O)N=C2C=CC(C)=CN21` (stereo unspecified), the inhibition is -2.31%.

Take `Cc1nn(CC(=O)Nc2ccc3c(c2)OCO3)c(C)c1[N+](=O)[O-]`: the inhibition is 0.9%.

For `Cc1ccc(NC(=O)c2cc(-c3ccc(C)o3)nc3ccccc23)nc1`, the inhibition is 67.5% (active).

With `CC/C(=C(/c1ccccc1)c1ccc(OCC[N+](C)(C)C)cc1)c1ccccc1`, the inhibition is 67.4% (active).

Take `CN(CCc1ccccn1)S(=O)(=O)c1ccc2c3c(cccc13)C(=O)N2`: the inhibition was 0.36%.

For `CC(C)CCN1CCC(C)(NC(=O)c2ccccc2)C1=O` (stereo unspecified), the inhibition was 5.05%.

As to `C#CCOCCOCCOCCNc1nc(N2CCN(C(=O)CCCCCCCCCCNC(=O)[C@H]([C@@H](C)CC)n3cc(CCCCN=C(N)N)nn3)CC2)nc(N2CCN(C(=O)CCCCCCCCCCNC(=O)[C@H](CO)n3cc(CCCSC)nn3)CC2)n1`, the inhibition was 53% (active).

`Cc1ccc(CN2CCN(Cc3cn(C)nc3-c3ccccc3)CC2CCO)o1` (stereo unspecified): the inhibition is -12.6%.
